Screening data as filed in PubChem.
Apaf1 activ – activators of human Apaf-1 apoptosome, primary screen, biochemical, DEVD-Rh110 fluorescence, uHTS. activity change, negative = activation, % at 20 µM. Apoptotic protease-activating factor 1 (Homo sapiens), O14727. Apaf-1 apoptosome caspase-3 activation; active compounds read low. 330,000 compounds, 0.31% hits;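 active = activity change at or below -40% at 20 µM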
Target sequence (O14727 whole entry, looked up): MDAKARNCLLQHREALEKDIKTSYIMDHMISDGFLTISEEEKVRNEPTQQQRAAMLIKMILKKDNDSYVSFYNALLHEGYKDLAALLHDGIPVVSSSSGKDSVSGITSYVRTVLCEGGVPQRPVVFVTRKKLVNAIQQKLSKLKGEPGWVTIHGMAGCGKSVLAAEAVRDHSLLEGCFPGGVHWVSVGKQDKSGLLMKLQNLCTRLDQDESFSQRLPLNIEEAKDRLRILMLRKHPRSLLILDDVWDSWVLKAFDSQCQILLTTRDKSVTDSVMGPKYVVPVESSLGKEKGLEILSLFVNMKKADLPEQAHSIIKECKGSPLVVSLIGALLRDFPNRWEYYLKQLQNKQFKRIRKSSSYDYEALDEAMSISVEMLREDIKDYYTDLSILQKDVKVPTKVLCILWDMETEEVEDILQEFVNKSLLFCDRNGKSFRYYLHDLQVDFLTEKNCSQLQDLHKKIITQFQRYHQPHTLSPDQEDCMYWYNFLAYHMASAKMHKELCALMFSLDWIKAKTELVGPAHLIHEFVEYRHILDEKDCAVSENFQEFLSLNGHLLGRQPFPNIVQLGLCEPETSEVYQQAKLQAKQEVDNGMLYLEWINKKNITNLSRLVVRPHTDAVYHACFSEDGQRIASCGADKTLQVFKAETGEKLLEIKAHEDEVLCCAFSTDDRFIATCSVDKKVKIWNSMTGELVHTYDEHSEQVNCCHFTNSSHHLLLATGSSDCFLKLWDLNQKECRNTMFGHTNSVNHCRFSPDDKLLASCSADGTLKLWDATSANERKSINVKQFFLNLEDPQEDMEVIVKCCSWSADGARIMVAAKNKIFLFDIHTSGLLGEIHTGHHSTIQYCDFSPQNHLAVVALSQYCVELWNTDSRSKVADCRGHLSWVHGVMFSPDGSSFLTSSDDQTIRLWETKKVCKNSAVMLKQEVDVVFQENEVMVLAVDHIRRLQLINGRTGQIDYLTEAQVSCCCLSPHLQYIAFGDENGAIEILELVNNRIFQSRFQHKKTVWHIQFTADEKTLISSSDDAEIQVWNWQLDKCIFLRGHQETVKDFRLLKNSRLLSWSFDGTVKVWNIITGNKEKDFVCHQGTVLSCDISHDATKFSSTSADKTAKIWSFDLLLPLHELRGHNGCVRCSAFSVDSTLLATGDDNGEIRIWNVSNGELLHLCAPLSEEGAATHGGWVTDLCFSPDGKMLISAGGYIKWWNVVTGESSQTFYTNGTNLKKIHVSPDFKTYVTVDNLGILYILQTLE
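Material: reconstituted apoptosome of Apaf-1, cytochrome c, caspase-9, procaspase-3; times: 30 min preincubation, 50 min reaction, room temperature; measured by: fluorescence, 540 nm emission, 480 nm excitation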
Rh110 act interf – Rh110 fluorescence interference by putative Apaf-1 activators, confirmation, artefact control for Apaf-1 activator project, biochemical, 20 µM. fluorescence interference (activity change), % at 20 µM, hits read low. quenched caspase reaction, Ex480/Em540. 980 tested, under 10 active. AID 504616, 2011. shares compounds with Apaf1 activ;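 active = mean activity change at or below -40% when tested at 20 µM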
Apaf-1 act conf – Apaf-1 activators, single-dose retest, confirmation, biochemical, fluorescence, DEVD-Rh110, 20 µM; shares compounds with Apaf1 activ; reconstituted apoptosome caspase-3 activity; active compounds read low; activity change, negative = activation, % at 20 µM; 980 compounds, 5% hits; AID 504617, 2011;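 active = mean activity change at or below -40%, meaning activation of 40% or more, at 20 µM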
Apaf1 act interf – fluorescence interference of Apaf-1 activator hits, dose response, artefact control for Apaf-1 activator project; AID 588592, 2011; 55 tested, under 10 active; shares compounds with Apaf1 activ; fluorescence interference counterscreen, Apaf-1 activator assay; EC50, µM; call rule not given here
A number is an active result; n = inactive; x = no result given. These entries were drawn from the full list.

SMILES	Apaf1 activ	Rh110 act interf	Apaf-1 act conf	others
CCOC(=O)c1c(NC(=O)c2ccc(C)cc2)sc2c1CC(C)(C)NC2(C)C	n	x	x
COc1ccc(NC(=O)Nc2ccc(O)c3ccccc23)cc1	n	x	x
COc1cc(NC(C)CCCN)c2ncccc2c1Oc1ccccc1 (centres undefined)	n	x	x
C#CCOCCOCCOCCNc1nc(N2CCN(C(=O)CCCCCCCCCCNC(=O)[C@H](CCCCN)n3cc(CCO)nn3)CC2)nc(N2CCN(C(=O)CCCCCCCCCCNC(=O)[C@H](CCCCN)n3cc(CCCC(=O)O)nn3)CC2)n1	n	x	x
CC(Cc1cccc(C(F)(F)F)c1)NCCOC(=O)c1ccccc1 (centres undefined)	n	x	x
CC(C)=CCC/C(C)=C/CNC(=O)C[C@H]1C[C@H](C(=O)N2CCOCC2)[C@@]2(C)c3[nH]c4cc(-c5ccco5)ccc4c3CCN2C1=O	n	x	x
O=c1[nH]c(C2CCN(S(=O)(=O)c3ccc(C(F)(F)F)cc3)CC2)nc2c1nnn2Cc1ccc(F)cc1	n	x	x
CCCN1CCN(C(=S)Nc2ccccc2C(F)(F)F)CC1	-81	n	n
COc1cccc2c1C(=O)c1c(O)c3c(c(O)c1C2=O)C[C@@](O)(C(=O)CO)C[C@@H]3O[C@H]1C[C@H](N)[C@@H](O)[C@H](C)O1	n	x	x
CCn1c(SCC(=O)c2ccc(F)cc2)nnc1-c1ccoc1C	-223	n	n
C[C@H](CO)N1C[C@H](C)[C@@H](CN(C)Cc2ccc(Cl)c(Cl)c2)Oc2c(NC(=O)Cc3ccccc3)cccc2C1=O	n	x	x
CCCCCCCCCCCCCCCC[n+]1cccc2ccccc21	n	x	x
CC(C)(C)c1ccc(OCCOc2ccc(C(C)(C)C)cc2NC=O)c(NC=O)c1	n	x	x
CCN1CCN(S(=O)(=O)c2ccc(Cl)c(C(=O)N(C)Cc3cccc(Cl)c3Cl)c2)CC1	n	x	x
Cc1oc2c(c1C(=O)O)C(=O)c1ccccc1C2=O	n	x	x
Cc1cccc(NC(=O)c2ccccc2OCC(=O)N2CCOCC2)c1C	-546	n	n
C=C(C)C(=O)Nc1cccc(C2=NOC3(C2)C[C@@H](C(N)=O)N(C(=O)c2cc([N+](=O)[O-])cc([N+](=O)[O-])c2C)C3)c1 (some centres undefined)	-107	n	-128	Apaf1 act interf=n
Nc1c(O)cccc1C(=O)O	n	x	x
Cc1ccc(C)c2[nH]c(=O)c(C(c3nnnn3Cc3ccco3)N3CCc4ccccc4C3)cc12 (centres undefined)	n	x	x
CC(=O)Nc1ccc2nc3ccccc3nc2c1	n	x	x
Cc1[nH]c(=O)[nH]c(=O)c1S(=O)(=O)N1CCN(c2ccccc2F)CC1	-517	n	n
CNc1cc(C)c(C#N)c2nc3ccccc3n12	-58	n	n
CC1=NN(Cc2ccccc2)C(=O)C1	n	x	x
CCOc1cccc2sc(N(CCCN(C)C)C(=O)c3ccc(S(=O)(=O)N(CC)Cc4ccccc4)cc3)nc12	n	x	x
COc1ccc(CN2CC(C(=O)NCc3cccc(OC)c3)CC2=O)cc1 (centres undefined)	n	x	x
SMILES	Apaf1 activ	Rh110 act interf	Apaf-1 act conf	others
COc1ccc(C(=O)c2nccc3cc(OC)c(OC)cc23)cc1OC	n	x	x
Cc1ccc(/C=N/NC(=O)c2ccncc2)cc1	-499	n	n
COc1cc2nc(N3CCNCC3)nc(N)c2cc1OC	n	x	x
CCOc1cccc2sc(N(CCCN(C)C)C(=O)c3ccc(S(=O)(=O)N(C)Cc4ccccc4)cc3)nc12	n	x	x
COc1ccc(/C=N/NC(=O)c2nn(-c3ccccc3)c(=O)c3c(N)scc23)cc1	n	x	x
CCc1ccc(OCCNc2cc(N3CCNC(C)C3)ccc2[N+](=O)[O-])cc1 (centres undefined)	n	x	x
Cc1nnc(N/N=C/c2cccc(OCc3ccc(Cl)c(Cl)c3)c2)n1N	n	x	x
CCOc1ccc(OCC(=O)OCn2c(SC)nnc(C)c2=O)cc1	-76	n	n
O=c1[nH]c(=O)c2nc3c4ccccc4c4ccccc4c3nc2[nH]1	-43	n	n
CCCCN(CC)c1nc(N)c2c(N)nc(OCC)cc2c1C#N	n	x	x
COc1ccc(Nc2ccc3c(c2)=NC2(CCCCC2)[N+]=3[O-])cc1	n	x	x
C#CCOCCOCCOCCNc1nc(N2CCN(C(=O)[C@H]([C@@H](C)CC)n3cc([C@@H](N)Cc4ccc(O)cc4)nn3)CC2)nc(N2CCN(C(=O)[C@H](Cc3cc4ccccc4[nH]3)n3cc([C@@H](N)CC(C)C)nn3)CC2)n1	n	x	x
COc1ccc(CNC(=O)CNS(=O)(=O)c2ccc(Cl)cc2)cc1	-177	n	n
COc1ccc2ccccc2c1C(O)c1nccn1C (centres undefined)	n	x	x
CCOC(=O)c1c2ccc(OCC(=O)NN)cc2n2ccccc12	n	x	x
CC1(C)Cc2c(sc3nc(N/N=C/c4ccccc4)[nH]c(=O)c23)CO1	-236	n	n
O=[N+]([O-])c1ccc(N/N=C/c2ccc(O)c(O)c2O)c(S(=O)(=O)N2CCOCC2)c1	n	x	x
Cn1ccnc1C(O)c1ccc(OCc2ccccc2)cc1 (centres undefined)	-355	n	n
O=[N+]([O-])c1cc2c(cc1C=Nc1ccccc1)OCO2	n	x	x
Cc1cc([N+](=O)[O-])c(C)cc1-c1ccc(/C=N/NC(=O)c2cccnc2)o1	n	x	x
COc1ccc(-c2oc3ccc(-c4cc(OC)c(OC)c(OC)c4)cc3c2-c2ccc(OC)cc2)cc1	-211	n	n
CCN(CC(=O)Nc1ccc2c(c1)OCCO2)C(=O)/C=C/c1ccc(OC)cc1OC	n	x	x
Oc1ccc2ccccc2c1CN1CCN(c2ccccc2F)CC1	-319	n	n
NC1=NC[C@@H](Cc2ccc(O)cc2)N1CCCCC1CCCCC1	n	x	x
CCOc1ccc2noc3c2c1C(=O)c1ccccc1-3	n	x	x	Apaf1 act interf=14
SMILES	Apaf1 activ	Rh110 act interf	Apaf-1 act conf	others
C=C(C)C(=O)Nc1cccc(C2=NOC3(C2)C[C@H](C(N)=O)N(C(=O)/C=C/C)C3)c1 (some centres undefined)	-280	n	-126	Apaf1 act interf=n
O=C(C[n+]1cccc(C(=O)N/N=C/c2ccc(Br)cc2)c1)c1ccccc1	n	x	x
Cc1ccc2oc(=O)cc(CN3CC(C)OC(C)C3)c2c1 (centres undefined)	-66	n	n
COc1ccc(NC(=O)[C@@H](NC(=O)N2C[C@H]3C[C@@H](C2)c2cccc(=O)n2C3)C(C)C)cc1OC	n	x	x
CN(C1=C(NC(=O)c2ccccc2)C(=O)c2ccccc2C1=O)C1CCS(=O)(=O)C1 (centres undefined)	n	x	x
N#Cc1cc2ccc(N3CCOCC3)cc2cc1C#N	n	x	x
CCOC(=O)c1ccc(N2CSC3=C(C#N)C(c4cccs4)CC(=O)N3C2)cc1 (centres undefined)	n	x	x
Cc1cc(Cl)ccc1NC(=O)c1ccc2c(c1)CCN2S(C)(=O)=O	-170	n	n
N#Cc1c(NC(=O)c2ccc(Br)o2)n(-c2ccccc2)c2nc3ccccc3nc12	n	x	x
CC(=O)c1cc(C#N)c(Oc2cccc(C(F)(F)F)c2)nc1C	-151	n	n
CCOc1ccc(NS(=O)(=O)c2ccc(C(=O)N(CC)CC(=O)NCc3cccs3)cc2)cc1	n	x	x
Nc1c(C(=O)NCc2ccco2)c2nc3ccccc3nc2n1CCc1ccccc1F	n	x	x
O=C(NC(=S)Nc1ccc(CN2CCCCC2)cc1)c1cccc(OCc2ccccc2)c1	n	x	x
